# Experimental data as given in ChEMBL document CHEMBL3045045, “Antifungal activity of CHE-23C, a dimeric sesquiterpene from Chloranthus henryi” (2009).
# Legend:
# Format in all cases: functional
# [1] = test system: Blumeria hordei; assay: Antifungal activity against Blumeria graminis f. sp. hordei infected compound pre-treated barley plant seedlings assessed as barley powdery mildew disease control efficacy at 100 ug/mL under greenhouse conditions
# Summary of the method: (§1)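 Barley or wheat seedlings sprayed to runoff with compound in 1% Tween 20 containing water/DMSO (99:1); controls got Tween 20 with 1% DMSO; left 24 h before inoculation; greenhouse. Pots in randomized complete block, three replicates; infected leaf area averaged and converted to % control = 100×[(A−B)/A] versus Tween-only plants.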
# [2] = test system: Blumeria hordei; assay: Antifungal activity against Blumeria graminis f. sp. hordei infected compound pre-treated barley plant seedlings assessed as barley powdery mildew disease control efficacy at 33 ug/mL under greenhouse conditions
# Summary of the method: (§2)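 Greenhouse protective assay. Seedlings were sprayed to runoff with compound in 1% Tween 20 containing 1% DMSO; controls got Tween 20 with 1% DMSO. Plants stood 24 h before pathogen inoculation. Infected leaf area was scored. Three replicates in randomized complete blocks; % control = 100 × (A−B)/A against the Tween-only control; means compared by LSD at P = 0.05.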
# [3] = test system: Blumeria hordei; assay: Antifungal activity against Blumeria graminis f. sp. hordei infected compound pre-treated barley plant seedlings assessed as barley powdery mildew disease control efficacy at 11 ug/mL under greenhouse conditions; summary of the method: as §2
# [4] = test system: Pyricularia grisea; assay: Antifungal activity against Magnaporthe grisea infected compound pre-treated rice plant seedlings assessed as rice blast disease control efficacy at 11 ug/mL under greenhouse conditions
# Summary of the method: (§3)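 Rice seedlings at third-leaf stage sprayed to runoff with compound in 1% Tween 20 (water/DMSO 99:1), left 24 h, then sprayed with M. grisea spores (5 × 10^5 spores/mL). Greenhouse; randomized complete block, three replicates; % control = 100×[(A−B)/A] from infected leaf area versus Tween 20/1% DMSO controls.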
# [5] = test system: Cryptococcus neoformans; assay: Antifungal activity against Cryptococcus neoformans ATCC 36556 after 48 to 72 hr […]
# [6] = test system: Candida tropicalis; assay: Antifungal activity against Candida tropicalis ATCC 13803 after 48 to 72 hr by agar dilution method
# [7] = test system: Pichia kudriavzevii; assay: Antifungal activity against Pichia kudriavzevii ATCC 42720 after 48 to 72 hr by agar dilution method
# [8] = test system: Clavispora lusitaniae; assay: Antifungal activity against Clavispora lusitaniae ATCC 6258 after 48 to 72 hr by agar dilution method
# [9] = test system: Puccinia recondita; assay: Antifungal activity against Puccinia recondita infected compound pre-treated wheat plant seedlings assessed as wheat leaf rust disease control efficacy at 100 ug/mL under greenhouse conditions; summary of the method: as §2
# [10] = test system: Puccinia recondita; assay: Antifungal activity against Puccinia recondita infected compound pre-treated wheat plant seedlings assessed as wheat leaf rust disease control efficacy at 33 ug/mL under greenhouse conditions; summary of the method: as §2
# [11] = test system: Puccinia recondita; assay: Antifungal activity against Puccinia recondita infected compound pre-treated wheat plant seedlings assessed as wheat leaf rust disease control efficacy at 11 ug/mL under greenhouse conditions; summary of the method: as §2
# [12] = test system: Phytophthora infestans; assay: Antifungal activity against Phytophthora infestans infected compound pre-treated tomato plant seedlings assessed as tomato late blight disease control efficacy at 100 ug/mL measured after 2 days under greenhouse conditions
# Summary of the method: (§4)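 Tomato seedlings at second-leaf stage sprayed to runoff with compound in 1% Tween 20 (water/DMSO 99:1), left 24 h, then sprayed with P. infestans zoospore suspension (5 × 10^4 sporangia/mL). Held 1 day at 20 C, 100% RH, then 2 days in growth chamber. Three replicates, randomized blocks; % control from infected area versus Tween 20/1% DMSO controls.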
# [13] = test system: Phytophthora infestans; assay: Antifungal activity against Phytophthora infestans infected compound pre-treated tomato plant seedlings assessed as tomato late blight disease control efficacy at 33 ug/mL measured after 2 days under greenhouse conditions; summary of the method: as §4
# [14] = test system: Phytophthora infestans; assay: Antifungal activity against Phytophthora infestans infected compound pre-treated tomato plant seedlings assessed as tomato late blight disease control efficacy at 11 ug/mL measured after 2 days under greenhouse conditions; summary of the method: as §4
# [15] = test system: Candida albicans; assay: Antifungal activity against Candida albicans isolate A207 after 48 to 72 hr by agar dilution method
# [16] = test system: Candida albicans; assay: Antifungal activity against Candida albicans ATCC 10231 after 48 to 72 hr by agar dilution method
# [17] = test system: Globisporangium ultimum; assay: Antifungal activity against Pythium ultimum after 48 to 72 hr by agar dilution method
# Summary of the method: (§5)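 Agar dilution MIC on field-isolate phytopathogens. Compound in DMSO added to molten potato dextrose agar at 0.25-128 μg/mL (2-fold serial dilution). Inocula were 5 mm mycelial disks cut from actively growing colony margins after 3-7 days at 20-25 C. Plates were incubated at 20-25 C for 24-72 h. MIC is the lowest concentration giving complete growth inhibition versus a no-compound control. Run three times.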
# [18] = test system: Rhizoctonia solani; assay: Antifungal activity against Rhizoctonia solani after 48 to 72 hr by agar dilution method; summary of the method: as §5
# [19] = test system: Phytophthora infestans; assay: Antifungal activity against Phytophthora infestans after 48 to 72 hr by agar dilution method
# Summary of the method: (§6)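 Agar dilution: DMSO stock added to molten medium (potato dextrose agar, or V-8 juice agar) at 0.25–128 μg/mL, 2-fold series. Inoculum was 5 mm mycelial disks from actively growing colony margins pre-grown 3–7 days at 20–25 C. Plates incubated 20–25 C for 24–72 h. MIC = lowest concentration giving complete growth inhibition versus compound-free plate; three repeats.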
# [20] = test system: Pyricularia grisea; assay: Antifungal activity against Magnaporthe grisea after 48 to 72 hr by agar dilution method; summary of the method: as §6
# [21] = test system: Colletotrichum lagenaria; assay: Antifungal activity against Colletotrichum lagenaria after 48 to 72 hr by agar dilution method; summary of the method: as §5
# [22] = test system: Fusarium oxysporum; assay: Antifungal activity against Fusarium oxysporum after 48 to 72 hr by agar dilution method; summary of the method: as §5
# [23] = test system: Botrytis cinerea; assay: Antifungal activity against Botryotinia fuckeliana after 48 to 72 hr by agar dilution method; summary of the method: as §5
# [24] = test system: Alternaria kikuchiana; assay: Antifungal activity against Alternaria kikuchiana after 48 to 72 hr by agar dilution method; summary of the method: as §5
# [25] = test system: Botrytis cinerea; assay: Antifungal activity against Botryotinia fuckeliana infected in compound pre-treated tomato plant seedlings assessed as tomato gray mold disease control efficacy at 100 ug/mL measured 3 days post fungus inoculation under greenhouse conditions
# Summary of the method: (§7)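 Tomato seedlings were sprayed to runoff with compound in 1% Tween 20 containing 1% DMSO; controls got Tween 20 with 1% DMSO. After 24 h, second-leaf-stage plants were sprayed with B. cinerea spores (10^6/mL) and kept dark at 20 C, 100% RH. Infected leaf area was scored 3 days post-inoculation. Three replicates in randomized complete blocks; % control = 100 × (A−B)/A against the Tween-only control.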
# [26] = test system: Botrytis cinerea; assay: Antifungal activity against Botryotinia fuckeliana infected in compound pre-treated tomato plant seedlings assessed as tomato gray mold disease control efficacy at 33 ug/mL measured 3 days post fungus inoculation under greenhouse conditions; summary of the method: as §7
# [27] = test system: Botrytis cinerea; assay: Antifungal activity against Botryotinia fuckeliana infected in compound pre-treated tomato plant seedlings assessed as tomato gray mold disease control efficacy at 11 ug/mL measured 3 days post fungus inoculation under greenhouse conditions; summary of the method: as §7
# [28] = test system: Corticium; assay: Antifungal activity against Corticium sasaki infected compound pre-treated rice plant seedlings through soil application of fungus assessed as rice sheath blight disease control efficacy at 100 ug/mL under greenhouse conditions
# Summary of the method: (§8)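 Rice seedlings were sprayed to runoff with compound in 1% Tween 20 containing 1% DMSO; controls got Tween 20 with 1% DMSO. After 24 h, fourth-leaf-stage plants were inoculated by adding 7-day-old C. sasaki cultures to the soil. Infected sheath area was scored. Three replicates in randomized complete blocks; % control = 100 × (A−B)/A against the Tween-only control.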
# [29] = test system: Corticium; assay: Antifungal activity against Corticium sasaki infected compound pre-treated rice plant seedlings through soil application of fungus assessed as rice sheath blight disease control efficacy at 33 ug/mL under greenhouse conditions; summary of the method: as §8
# [30] = test system: Corticium; assay: Antifungal activity against Corticium sasaki infected compound pre-treated rice plant seedlings through soil application of fungus assessed as rice sheath blight disease control efficacy at 11 ug/mL under greenhouse conditions; summary of the method: as §8
# [31] = test system: Pyricularia grisea; assay: Antifungal activity against Magnaporthe grisea infected compound pre-treated rice plant seedlings assessed as rice blast disease control efficacy at 100 ug/mL under greenhouse conditions; summary of the method: as §3
# [32] = test system: Pyricularia grisea; assay: Antifungal activity against Magnaporthe grisea infected compound pre-treated rice plant seedlings assessed as rice blast disease control efficacy at 33 ug/mL under greenhouse conditions; summary of the method: as §3
# [33] = test system: Blumeria hordei; assay: Antifungal activity against Blumeria graminis f. sp. hordei infected compound pre-treated barley plant seedlings assessed as barley powdery mildew disease control efficacy at 1 ug/mL under greenhouse conditions; summary of the method: as §1
# [34] = test system: Puccinia recondita; assay: Antifungal activity against Puccinia recondita infected compound pre-treated wheat plant seedlings assessed as wheat leaf rust disease control efficacy at 20 ug/mL under greenhouse conditions; summary of the method: as §1
# [35] = test system: Puccinia recondita; assay: Antifungal activity against Puccinia recondita infected compound pre-treated wheat plant seedlings assessed as wheat leaf rust disease control efficacy at 50 ug/mL under greenhouse conditions; summary of the method: as §1
# [36] = test system: Phytophthora infestans; assay: Antifungal activity against Phytophthora infestans infected compound pre-treated tomato plant seedlings assessed as tomato late blight disease control efficacy at 50 ug/mL measured after 2 days under greenhouse conditions; summary of the method: as §4
# [37] = test system: Phytophthora infestans; assay: Antifungal activity against Phytophthora infestans infected compound pre-treated tomato plant seedlings assessed as tomato late blight disease control efficacy at 10 ug/mL measured after 2 days under greenhouse conditions; summary of the method: as §4
# [38] = test system: Phytophthora infestans; assay: Antifungal activity against Phytophthora infestans infected compound pre-treated tomato plant seedlings assessed as tomato late blight disease control efficacy at 2 ug/mL measured after 2 days under greenhouse conditions; summary of the method: as §4
# [39] = test system: Botrytis cinerea; assay: Antifungal activity against Botryotinia fuckeliana infected in compound pre-treated tomato plant seedlings assessed as tomato gray mold disease control efficacy at 50 ug/mL measured 3 days post fungus inoculation under greenhouse conditions
# [40] = test system: Botrytis cinerea; assay: Antifungal activity against Botryotinia fuckeliana infected in compound pre-treated tomato plant seedlings assessed as tomato gray mold disease control efficacy at 5 ug/mL measured 3 days post fungus inoculation under greenhouse conditions
# [41] = test system: Corticium; assay: Antifungal activity against Corticium sasaki infected compound pre-treated rice plant seedlings through soil application of fungus assessed as rice sheath blight disease control efficacy at 50 ug/mL under greenhouse conditions
# Summary of the method: (§9)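 Rice seedlings at fourth-leaf stage sprayed to runoff with compound in 1% Tween 20 (water/DMSO 99:1), left 24 h, then inoculated by adding 7-day-old C. sasaki cultures to soil. Greenhouse; three replicates, randomized complete block; % control = 100×[(A−B)/A] from infected sheath area relative to Tween 20/1% DMSO-treated plants.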
# [42] = test system: Corticium; assay: Antifungal activity against Corticium sasaki infected compound pre-treated rice plant seedlings through soil application of fungus assessed as rice sheath blight disease control efficacy at 5 ug/mL under greenhouse conditions; summary of the method: as §9
structure (smiles),measurement,setting,value
C/C=C(\C)C(=O)OC[C@]1(O)[C@H]2C[C@H]2[C@]2(C)[C@@H]3CC4=C5[C@H](/C(=C(/C)C(=O)OC)C(=O)[C@H](O)[C@@]5(C)[C@@H]5C[C@H]45)[C@@]34OC(=O)C(COC(C)=O)=C4C[C@@H]12,Efficacy,[1],17%
same,Efficacy,[2],0%
same,Efficacy,[3],0%
same,Efficacy,[4],67%
same,MIC,[5],16 µg/mL
same,MIC,[6],> 128 µg/mL
same,MIC,[7],128 µg/mL
same,MIC,[8],128 µg/mL
same,Efficacy,[9],100%
same,Efficacy,[10],87%
same,Efficacy,[11],80%
same,Efficacy,[12],93%
same,Efficacy,[13],91%
same,Efficacy,[14],29%
same,MIC,[15],8 µg/mL
same,MIC,[16],64 µg/mL
same,MIC,[17],1 µg/mL
same,MIC,[18],16 µg/mL
same,MIC,[19],32 µg/mL
same,MIC,[20],4 µg/mL
same,MIC,[21],8 µg/mL
same,MIC,[22],16 µg/mL
same,MIC,[23],8 µg/mL
same,MIC,[24],8 µg/mL
same,Efficacy,[25],36%
same,Efficacy,[26],14%
same,Efficacy,[27],7.2%
same,Efficacy,[28],69%
same,Efficacy,[29],50%
same,Efficacy,[30],50%
same,Efficacy,[31],72%
same,Efficacy,[32],50%
CCCCNC(=O)n1c(NC(=O)OC)nc2ccccc21 [BENOMYL],Efficacy,[33],90%
same,Efficacy,[1],100%
CC1=C(C(=O)Nc2ccccc2)SCCO1 [CARBOXIN],Efficacy,[34],43%
same,Efficacy,[35],100%
N#Cc1c(Cl)c(Cl)c(Cl)c(C#N)c1Cl [CHLOROTHALONIL],Efficacy,[36],94%
same,Efficacy,[12],100%
COc1ccc(C(=CC(=O)N2CCOCC2)c2ccc(Cl)cc2)cc1OC [DIMETHOMORPH],Efficacy,[37],100%
same,Efficacy,[38],64%
N#Cc1c[nH]cc1-c1cccc2c1OC(F)(F)O2 [FLUDIOXONIL],Efficacy,[39],100%
same,Efficacy,[40],82%
OCC1=C[C@H](N[C@H]2C[C@H](CO)[C@@H](O[C@@H]3O[C@H](CO)[C@@H](O)[C@H](O)[C@H]3O)[C@H](O)[C@H]2O)[C@H](O)[C@@H](O)[C@@H]1O [VALIDAMYCIN],Efficacy,[41],100%
same,Efficacy,[42],75%
